The source made the active and inactive calls.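 How the source made its calls: active means duplicate-averaged activation above buffer control mean plus 5 SD of those controls; inactive means the rest.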

The nature of the test: nonspecific flux increase, KCNQ1-free cells – parental CHO cells, counter-screen for KCNQ1 potentiator project (AID 493006). The note with it: parental CHO-K1 cells, FluxOR thallium flux, at 10 µM; active compounds read high. An outline of the steps: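 Test system: parental CHO-K1 cells, FluxOR dye-loaded / Probe or stimulus: potassium plus thallium depolarizing stimulus, 5x stock 12.5 mM K2SO4, Tl2SO4 / Timing: overnight 37 °C plating, 90 min dye, 20 min dark compound / Measured by: kinetic thallium-flux fluorescence / Read-out: max-minus-min fluorescence over baseline, percent of buffer-to-R-L3 span / Benchmarks: buffer and R-L3 controls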
Take `Cc1ccc2sc(N(CCCN(C)C)C(=O)CCS(=O)(=O)c3ccccc3)nc2c1C`: the outcome was inactive.

On to `Cc1sc(-n2c(C)cc(/C=C3\SC(=S)NC3=O)c2C)c(C#N)c1C`, for which the activation was 145% (active).

In the case of `CCOC(=O)C(=Cc1cc(=O)c(OC)co1)C(=O)OCC`, the outcome was inactive.

With `CC(=O)OC1OCCOC1NC(=S)Nc1ccc(C)cc1` (stereo not drawn), the outcome was inactive.

Turning to `C=CCn1c(=S)[nH]c2sc3c(c2c1=O)CCCC3`, the activation is 294% (active).

With `CCC1CCC2(CC1)NNC(=S)NN2`, the result was inactive.

As to `CCOC(=O)c1oc2c(CN3CCCCC3C)c(O)ccc2c(=O)c1-c1ccc(OC)c(OC)c1` (stereo not drawn), the outcome was inactive.

Take `Cc1cccc(-c2nnc(NC(=O)c3ccc(Cl)cc3)o2)c1`: the result was inactive.

For the molecule `Oc1c(N=NC(=S)Nc2ccccc2F)c2ccccc2n1Cc1ccc(F)cc1`, the outcome was inactive.

`CCCn1c(N)c(C(=O)CSc2nc(C)nc3sc(C)c(C)c23)c(=O)[nH]c1=O`: the activation was 166% (active).

On to `O=C(NC(=S)Nc1ccccc1Br)c1ccco1`, for which the result was inactive.

As for `CCOc1ccc(NC(=S)NC(=O)c2ccco2)cc1`, the result was inactive.

As to `Cc1ccc2nc(NC(=S)NC(=O)c3ccco3)sc2c1`, the activation is 360% (active).

For the molecule `COc1cccc(OC)c1C(=O)Nc1cccc(-c2ccc3nncn3n2)c1`, the result was inactive.

Turning to `C=C(C)CNC(=O)c1ccc(OC2CCN(C(=O)COC)CC2)cc1`, the result was inactive.

Take `CCOc1ccc(-n2cc(-c3ccccc3)c3c(=S)nc[nH]c32)cc1`: the activation was 337% (active).

In the case of `CCc1ccc(NC(=O)C(=O)NNC(=O)COc2cccc(OC)c2)cc1`, the activation was 164% (active).

Turning to `COC(=O)c1ccc(COC(=O)c2ccccc2OC)cc1`, the outcome was inactive.

These data come from PubChem BioAssay.
